{"source": "ChEMBL document CHEMBL3877303", "about": "(J Med Chem, 2017)", "key": {"[1]": {"assay": "Cell cycle arrest in human KU812 cells assessed as accumulation at G0/G1 phase at 1 uM after 12 hrs by propidium iodide/RNase staining based flow cytometry", "assay_type": "functional", "outline": "(§1)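 Cells were exposed to serially diluted compound, then fixed in cold 70% ethanol overnight at -20 °C. They were stained with PI/RNase buffer for DNA-content cell-cycle analysis.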"}, "[2]": {"target": "T1, Mast/stem cell growth factor receptor Kit (Homo sapiens, UniProt P10721)", "T1 sequence (P10721 whole entry)": "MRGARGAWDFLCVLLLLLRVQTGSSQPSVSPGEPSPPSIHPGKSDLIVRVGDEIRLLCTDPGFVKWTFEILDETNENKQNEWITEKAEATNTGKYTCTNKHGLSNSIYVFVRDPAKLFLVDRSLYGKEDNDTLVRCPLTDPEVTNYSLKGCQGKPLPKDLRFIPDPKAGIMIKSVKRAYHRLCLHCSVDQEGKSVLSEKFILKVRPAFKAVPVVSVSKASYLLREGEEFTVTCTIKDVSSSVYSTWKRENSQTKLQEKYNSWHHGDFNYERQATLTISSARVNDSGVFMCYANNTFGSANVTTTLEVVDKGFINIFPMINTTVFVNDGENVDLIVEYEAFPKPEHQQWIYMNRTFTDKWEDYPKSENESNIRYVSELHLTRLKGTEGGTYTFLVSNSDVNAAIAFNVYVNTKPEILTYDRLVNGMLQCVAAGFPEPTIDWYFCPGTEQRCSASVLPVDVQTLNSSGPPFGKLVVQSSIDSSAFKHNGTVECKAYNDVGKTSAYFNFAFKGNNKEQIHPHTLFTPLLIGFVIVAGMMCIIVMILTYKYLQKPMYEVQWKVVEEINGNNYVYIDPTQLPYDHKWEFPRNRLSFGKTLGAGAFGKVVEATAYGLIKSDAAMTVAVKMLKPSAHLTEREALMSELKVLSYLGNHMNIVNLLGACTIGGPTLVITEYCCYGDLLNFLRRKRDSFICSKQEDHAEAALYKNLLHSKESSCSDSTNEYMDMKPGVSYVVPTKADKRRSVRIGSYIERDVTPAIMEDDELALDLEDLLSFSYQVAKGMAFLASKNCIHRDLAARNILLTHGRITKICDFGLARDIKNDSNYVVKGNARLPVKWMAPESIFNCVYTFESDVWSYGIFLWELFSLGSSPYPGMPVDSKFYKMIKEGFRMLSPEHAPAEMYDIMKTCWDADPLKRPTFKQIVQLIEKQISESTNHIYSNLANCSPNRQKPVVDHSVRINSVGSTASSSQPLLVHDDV", "settings": "GISTT1, 1 uM"}, "[3]": {"target": "T1, Mast/stem cell growth factor receptor Kit", "settings": "GISTT1, 1 uM", "remark": "listed apart in the source"}, "[4]": {"target": "T1, Mast/stem cell growth factor receptor Kit", "settings": "1 uM"}, "[5]": {"target": "T2, Tyrosine-protein kinase Lck (Homo sapiens, UniProt P06239)", "T2 sequence (P06239 2-509 limits assumed)": "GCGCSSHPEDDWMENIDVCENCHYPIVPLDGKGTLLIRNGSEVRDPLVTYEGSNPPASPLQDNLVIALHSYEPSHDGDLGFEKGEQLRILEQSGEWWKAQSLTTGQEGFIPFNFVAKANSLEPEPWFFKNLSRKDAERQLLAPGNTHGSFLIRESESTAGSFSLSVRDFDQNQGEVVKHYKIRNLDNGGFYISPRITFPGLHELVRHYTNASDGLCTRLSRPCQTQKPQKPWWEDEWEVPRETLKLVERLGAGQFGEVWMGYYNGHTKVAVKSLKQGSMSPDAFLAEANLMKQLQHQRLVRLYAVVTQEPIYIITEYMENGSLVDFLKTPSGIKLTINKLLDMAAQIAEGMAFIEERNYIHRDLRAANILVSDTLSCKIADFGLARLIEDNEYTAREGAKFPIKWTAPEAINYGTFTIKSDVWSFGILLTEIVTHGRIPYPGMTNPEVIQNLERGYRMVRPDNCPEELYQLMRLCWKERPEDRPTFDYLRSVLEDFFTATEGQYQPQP", "assay": "Inhibition of recombinant C-terminal His-tagged human LCK cytoplasmic domain expressed in baculovirus expression system assessed as residual activity at 1 uM measured after 1 hr by FRET based Z'Lyte assay relative to control"}, "[6]": {"target": "Epithelial discoidin domain-containing receptor 1 (Homo sapiens, UniProt Q08345)", "sequence (Q08345 whole entry, the tested form may be a part)": "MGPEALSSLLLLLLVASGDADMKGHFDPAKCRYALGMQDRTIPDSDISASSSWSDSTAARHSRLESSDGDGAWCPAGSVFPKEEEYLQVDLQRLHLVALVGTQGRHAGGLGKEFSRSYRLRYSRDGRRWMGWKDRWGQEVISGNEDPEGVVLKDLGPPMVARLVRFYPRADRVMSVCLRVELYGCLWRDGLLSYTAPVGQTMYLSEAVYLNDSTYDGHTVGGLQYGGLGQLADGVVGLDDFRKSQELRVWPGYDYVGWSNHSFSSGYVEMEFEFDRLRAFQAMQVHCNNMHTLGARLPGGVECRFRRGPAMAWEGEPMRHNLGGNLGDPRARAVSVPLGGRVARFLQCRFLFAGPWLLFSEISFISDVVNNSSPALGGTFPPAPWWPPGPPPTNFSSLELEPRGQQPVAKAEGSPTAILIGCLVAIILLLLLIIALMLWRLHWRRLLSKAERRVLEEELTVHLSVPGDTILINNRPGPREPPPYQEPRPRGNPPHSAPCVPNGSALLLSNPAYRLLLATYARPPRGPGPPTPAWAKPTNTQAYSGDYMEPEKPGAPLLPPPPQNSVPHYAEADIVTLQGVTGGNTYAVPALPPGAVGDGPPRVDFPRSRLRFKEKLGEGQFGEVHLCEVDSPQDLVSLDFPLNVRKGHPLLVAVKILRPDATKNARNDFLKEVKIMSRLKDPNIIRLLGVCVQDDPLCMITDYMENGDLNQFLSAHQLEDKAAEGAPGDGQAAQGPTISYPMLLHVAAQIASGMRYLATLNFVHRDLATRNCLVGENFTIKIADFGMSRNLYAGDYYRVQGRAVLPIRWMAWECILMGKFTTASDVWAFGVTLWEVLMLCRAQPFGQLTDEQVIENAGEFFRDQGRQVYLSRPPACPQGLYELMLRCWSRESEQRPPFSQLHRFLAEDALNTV", "assay": "Inhibition of human GST-tagged DDR1 cytoplasmic domain expressed in baculovirus expression system measured after 1 hr by FRET based Z'Lyte assay", "outline": "(§2)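 Z'-LYTE FRET biochemical kinase assay run by Invitrogen on selected kinases identified from binding profiling; IC50 from dose-response.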"}, "[7]": {"target": "Discoidin domain-containing receptor 2 (Homo sapiens, UniProt Q16832)", "sequence (Q16832 whole entry, the tested form may be a part)": "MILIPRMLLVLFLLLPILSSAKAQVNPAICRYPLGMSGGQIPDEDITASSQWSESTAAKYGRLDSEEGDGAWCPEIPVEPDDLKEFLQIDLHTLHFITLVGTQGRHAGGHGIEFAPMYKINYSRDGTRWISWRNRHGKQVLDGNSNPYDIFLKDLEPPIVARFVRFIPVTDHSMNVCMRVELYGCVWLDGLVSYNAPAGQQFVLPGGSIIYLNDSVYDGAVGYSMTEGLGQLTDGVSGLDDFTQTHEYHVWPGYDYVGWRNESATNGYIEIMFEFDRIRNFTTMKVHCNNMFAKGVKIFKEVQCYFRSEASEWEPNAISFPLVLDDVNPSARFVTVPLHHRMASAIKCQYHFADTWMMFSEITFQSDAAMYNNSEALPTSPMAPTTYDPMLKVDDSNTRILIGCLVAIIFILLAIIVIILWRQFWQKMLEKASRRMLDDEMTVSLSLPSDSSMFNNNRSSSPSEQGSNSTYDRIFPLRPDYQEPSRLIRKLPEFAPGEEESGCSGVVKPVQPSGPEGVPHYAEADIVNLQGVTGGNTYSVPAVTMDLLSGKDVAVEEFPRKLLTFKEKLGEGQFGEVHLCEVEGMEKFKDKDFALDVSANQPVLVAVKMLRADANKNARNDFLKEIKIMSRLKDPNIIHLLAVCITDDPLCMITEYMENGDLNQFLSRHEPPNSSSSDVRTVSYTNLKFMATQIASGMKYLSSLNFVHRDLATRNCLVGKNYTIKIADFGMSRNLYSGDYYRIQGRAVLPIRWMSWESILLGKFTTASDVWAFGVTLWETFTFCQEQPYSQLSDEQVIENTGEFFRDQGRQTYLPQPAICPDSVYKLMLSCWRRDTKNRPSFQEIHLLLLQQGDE", "assay": "Inhibition of recombinant His-tagged human DDR2 cytoplasmic domain expressed in baculovirus expression system measured after 1 hr by FRET based Z'Lyte assay", "outline": "as §2"}, "[8]": {"system": "BaF3", "assay": "Inhibition of BCR/ABL p210 fusion protein F317I mutant (unknown origin) expressed in BAF3 cells assessed as growth inhibition measured after 72 hrs by CellTiter-Glo or CCK8 assay", "assay_type": "cell-based", "settings": "Homo sapiens", "outline": "(§3)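 BaF3 lines were made by retroviral transduction with kinase-fusion MSCV vectors packaged in HEK293T cells. Cells were selected with puromycin for 48 h, then selected again without IL-3 so growth depends on the introduced kinase. […] They were seeded at 1 to 2.5×10^4 cells/mL with compound dilutions and incubated 72 h. Viability was read by CellTiter-Glo luminescence or CCK-8 absorbance (450/655 nm), normalized to DMSO control; GI50 was curve-fitted from triplicate tests.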"}, "[9]": {"system": "Mast/stem cell growth factor receptor Kit (Homo sapiens), P10721 [V559D,T670I]", "sequence (P10721 whole entry V559D/T670I, the tested form may be a part)": "as the sequence (P10721 whole entry) above, with V559D, T670I counted along it", "assay": "Inhibition of Tel-fused c-KIT T670I/V559D double mutant (unknown origin) expressed in BAF3 cells assessed as growth inhibition measured after 72 hrs by CellTiter-Glo or CCK8 assay", "assay_type": "cell-based", "outline": "as §3"}, "[10]": {"assay": "Antiproliferative activity against human K562 cells measured after 72 hrs by CellTiter-Glo or CCK8 assay", "assay_type": "functional", "settings": "K562, 72 h"}, "[11]": {"target": "T3, BCR/ABL p210 fusion protein (Homo sapiens, UniProt A1Z199)", "T3 sequence (A1Z199 1-97)": "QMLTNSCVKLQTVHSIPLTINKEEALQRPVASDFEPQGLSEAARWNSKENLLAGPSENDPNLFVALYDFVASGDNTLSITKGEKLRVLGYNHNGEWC", "assay": "Inhibition of BCR/ABL p210 fusion protein mediated signaling pathways assessed as reduction in CrkL phosphorylation at Y207 in human K562 cells at 0.01 to 3 uM measured after 2 hrs by immunoblotting", "assay_type": "cell-based", "outline": "(§4)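 After an ice-cold PBS wash, cells were lysed in RIPA buffer (50 mM Tris pH 8.0) with protease and phosphatase inhibitors, and protein was quantified by BCA. Lysates were run on SDS-PAGE, transferred to PVDF and blocked in 5% milk/TBST. Phospho- and total proteins were probed by immunoblot with ECL detection; β-actin served as loading control.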"}, "[12]": {"target": "T3, BCR/ABL p210 fusion protein", "assay": "Inhibition of BCR/ABL p210 fusion protein mediated signaling pathways assessed as reduction in Stat5 phosphorylation at Y694 in human KU812 cells at 0.01 to 3 uM measured after 2 hrs by immunoblotting", "assay_type": "cell-based", "outline": "as §4"}, "[13]": {"target": "T3, BCR/ABL p210 fusion protein", "assay": "Inhibition of BCR/ABL p210 fusion protein mediated signaling pathways assessed as reduction in ERK phosphorylation at T202/Y204 in human KU812 cells at 0.01 to 3 uM measured after 2 hrs by immunoblotting", "assay_type": "cell-based", "outline": "as §4"}, "[14]": {"target": "T3, BCR/ABL p210 fusion protein", "assay": "Inhibition of BCR/ABL p210 fusion protein mediated signaling pathways assessed as reduction in CrkL phosphorylation at Y207 in human MEG01 cells at 0.01 to 3 uM measured after 2 hrs by immunoblotting", "assay_type": "cell-based", "settings": "MEG-01", "outline": "as §4"}, "[15]": {"target": "T3, BCR/ABL p210 fusion protein", "assay": "Inhibition of BCR/ABL p210 fusion protein mediated signaling pathways assessed as reduction in ERK phosphorylation at T202/Y204 in human MEG01 cells at 0.01 to 3 uM measured after 2 hrs by immunoblotting", "assay_type": "cell-based", "settings": "MEG-01", "outline": "as §4"}, "[16]": {"target": "T1, Mast/stem cell growth factor receptor Kit", "assay": "Inhibition of c-KIT autophosphorylation at Y703 in human GISTT1 cells at 0.03 to 10 uM measured after 2 hrs by immunoblotting", "assay_type": "cell-based", "outline": "as §4"}, "[17]": {"target": "T1, Mast/stem cell growth factor receptor Kit", "assay": "Inhibition of c-KIT autophosphorylation at Y719 in human GIST882 cells at 0.01 to 3 uM measured after 2 hrs by immunoblotting", "assay_type": "cell-based", "outline": "as §4"}, "[18]": {"target": "T1, Mast/stem cell growth factor receptor Kit", "assay": "Inhibition of c-KIT mediated signaling pathways assessed as reduction in STAT3/5 phosphorylation at Y705/Y694 in human GIST882 cells at 0.03 to 10 uM measured after 2 hrs by immunoblotting", "assay_type": "cell-based", "outline": "as §4"}, "[19]": {"assay": "Cell cycle arrest in human KU812 cells assessed as accumulation at G0/G1 phase at 0.3 uM after 12 hrs by propidium iodide/RNase staining based flow cytometry", "assay_type": "functional", "outline": "as §1"}, "[20]": {"assay": "Tmax in Sprague-Dawley rat at 1 mg/kg, iv", "assay_type": "ADME, organism-based", "settings": "in vivo", "outline": "(§5)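 Male Sprague-Dawley rats, 6-8 weeks old, fasted overnight, dosed iv or po. Jugular vein blood (~0.2 mL, heparin) sampled at 1 min to 8 h (iv) or 5 min to 24 h (po). Plasma separated by centrifugation at 2-8 °C and stored at -80 °C before analysis.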"}, "[21]": {"assay": "Oral bioavailability in Sprague-Dawley rat at 10 mg/kg", "assay_type": "ADME, organism-based", "settings": "in vivo", "outline": "as §5"}, "[22]": {"assay": "Mean residence time (0 to t) in Sprague-Dawley rat at 10 mg/kg, po", "assay_type": "ADME, organism-based", "settings": "in vivo", "outline": "as §5"}, "[23]": {"target": "T1, Mast/stem cell growth factor receptor Kit", "assay": "Inhibition of c-KIT mediated signaling pathways assessed as reduction in AKT phosphorylation at S473 in human GIST882 cells at 0.03 to 10 uM measured after 2 hrs by immunoblotting", "assay_type": "cell-based", "outline": "as §4"}, "[24]": {"target": "T1, Mast/stem cell growth factor receptor Kit", "settings": "BaF3"}, "[25]": {"target": "T2, Tyrosine-protein kinase Lck", "settings": "BaF3"}, "[26]": {"target": "Serine/threonine-protein kinase 10 (Homo sapiens) (UniProt O94804)", "sequence (O94804 whole entry, looked up)": "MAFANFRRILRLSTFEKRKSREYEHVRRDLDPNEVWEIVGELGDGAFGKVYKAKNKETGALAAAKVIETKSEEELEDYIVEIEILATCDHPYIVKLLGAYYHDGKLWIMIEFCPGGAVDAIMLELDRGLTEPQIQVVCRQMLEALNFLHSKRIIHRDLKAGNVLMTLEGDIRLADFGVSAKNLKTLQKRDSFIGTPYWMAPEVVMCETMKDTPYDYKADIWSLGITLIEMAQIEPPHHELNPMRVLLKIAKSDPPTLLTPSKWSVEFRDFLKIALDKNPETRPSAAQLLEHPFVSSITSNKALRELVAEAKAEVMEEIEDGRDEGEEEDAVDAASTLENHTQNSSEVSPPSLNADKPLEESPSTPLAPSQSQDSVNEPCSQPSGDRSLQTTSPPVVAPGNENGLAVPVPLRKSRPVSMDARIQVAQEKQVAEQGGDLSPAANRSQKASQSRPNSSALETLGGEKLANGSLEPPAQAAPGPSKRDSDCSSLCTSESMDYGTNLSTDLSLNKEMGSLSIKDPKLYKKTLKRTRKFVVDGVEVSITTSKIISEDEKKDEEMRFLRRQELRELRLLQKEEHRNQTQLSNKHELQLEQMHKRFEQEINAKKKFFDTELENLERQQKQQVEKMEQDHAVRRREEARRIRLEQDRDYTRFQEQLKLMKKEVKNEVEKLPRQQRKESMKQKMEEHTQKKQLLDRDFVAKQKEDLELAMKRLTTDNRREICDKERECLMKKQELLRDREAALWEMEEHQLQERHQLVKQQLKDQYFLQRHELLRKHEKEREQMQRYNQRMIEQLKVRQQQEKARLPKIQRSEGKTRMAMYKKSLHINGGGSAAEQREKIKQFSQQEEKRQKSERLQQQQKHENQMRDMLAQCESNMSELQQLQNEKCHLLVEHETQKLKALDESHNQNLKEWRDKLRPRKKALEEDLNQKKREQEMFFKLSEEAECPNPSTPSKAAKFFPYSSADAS", "assay": "Inhibition of LOK (unknown origin) assessed as residual activity at 1 uM by KINOMEscan binding assay relative to control"}, "[27]": {"assay": "Anticancer activity against human GISTT1 cells xenografted in nu/nu mouse assessed as tumor weight at 50 mg/kg, po administered daily via oral gavage measured 21 days post compound treatment (reference value: 2.86 g)"}}, "note": "Activity calls are given as the source filed them. No cut-off for these calls is given here.", "data": [{"molecule": "Cc1ccc(NC(=O)c2ccc(CN3CCN(C)CC3)cc2)cc1Nc1nccc(-c2cccnc2)n1", "note": "[IMATINIB]", "values": [{"measurement": "Activity", "setting": "[1]", "value": "Active"}, {"measurement": "inhibition", "setting": "[2]", "value": "Active"}, {"measurement": "inhibition", "setting": "[3]", "value": "Active"}, {"measurement": "inhibition", "setting": "[4]", "value": "Active"}]}, {"molecule": "Cc1ccc(C(=O)N2CCC(Oc3cc(NC(=O)c4ccc(CN5CCN(C)CC5)c(C(F)(F)F)c4)ccc3C)CC2)cn1", "values": [{"measurement": "Activity", "setting": "[5]", "value": 0.55, "unit": "%"}, {"measurement": "IC50", "setting": "[6]", "value": 116, "unit": "nM"}, {"measurement": "IC50", "setting": "[7]", "value": 325, "unit": "nM"}, {"measurement": "GI50", "setting": "[8]", "value": 490, "unit": "nM"}, {"measurement": "GI50", "setting": "[9]", "value": 1010, "unit": "nM"}, {"measurement": "GI50", "setting": "[10]", "value": 27, "unit": "nM"}, {"measurement": "inhibition", "setting": "[11]", "value": "Active"}, {"measurement": "inhibition", "setting": "[12]", "value": "Active"}, {"measurement": "inhibition", "setting": "[13]", "value": "Active"}, {"measurement": "inhibition", "setting": "[14]", "value": "Active"}, {"measurement": "inhibition", "setting": "[15]", "value": "Active"}, {"measurement": "inhibition", "setting": "[16]", "value": "Active"}, {"measurement": "inhibition", "setting": "[17]", "value": "Active"}, {"measurement": "inhibition", "setting": "[18]", "value": "Active"}, {"measurement": "Activity", "setting": "[19]", "value": "Active"}, {"measurement": "Tmax", "setting": "[20]", "value": 1.02, "unit": "min"}, {"measurement": "bioavailability", "setting": "[21]", "value": 47.5, "unit": "%"}, {"measurement": "MRT last", "setting": "[22]", "value": 5.75, "unit": "h"}, {"measurement": "inhibition", "setting": "[23]", "value": "Active"}, {"measurement": "GI50", "setting": "[24]", "value": 149, "unit": "nM"}, {"measurement": "GI50", "setting": "[25]", "value": 386, "unit": "nM"}, {"measurement": "Activity", "setting": "[26]", "value": 0.6, "unit": "%"}, {"measurement": "Activity", "setting": "[27]", "value": 2.19, "unit": "g"}]}]}
